# Assay outcomes (PubChem BioAssay)
# This is a sample that favours compounds with a hit; in the whole collection about 4.8% have one here.
# Beta apoptosis – inhibitors of cytokine-induced beta cell apoptosis, primary screen, luminescence; INS-1E cytokine-induced death, ATP luminescence, 48 h; percent of positive-control rescue, neutral wells zero; protection from apoptosis, % (no concentration beside the values); 0.8% of 300,000 active; AID 435005, 2010;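 active = Every replicate reaches about 75%, or at least half do and their mean reaches it too, limit read from the data; inconclusive = At least half of replicates reach the limit but their mean does not; inactive = Under half of replicates reach the limit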;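 also: higher means more ATP so stronger rescue from cytokine killing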
# T cruzi inh – inhibitors of intracellular T. cruzi growth, primary screen, luminescence, NIH3T3 host cells; inhibition, % (concentration not given with the values); 1.4% of 300,000 active; AID 1885, 2009; T. cruzi beta-gal in NIH3T3, 90 h;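 active = mean inhibition across valid replicates above about 55%, limit read from the data; inconclusive = mean below that limit but half or more replicates reach it; inactive = mean below it, under half of replicates reach it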;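 also: signal also drops with host cell toxicity which is not excluded here; higher percent means less beta-gal luminescence so fewer parasites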
#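 Incubation – ≥90 h infection period, 3 h prior cell attachment · System – NIH/3T3 fibroblasts plus reporter T. cruzi · Doses – compound pinned at 50 nL/well, DMSO · Read-out basis – percent inhibition of parasite-derived β-gal signal · Signal – luminescent β-galactosidase signal after 60 min lysis · Also added – 5000 T. cruzi trypomastigotes/well · Medium – Low-serum DMEM with 2% FBS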
# Efflux pump mplx – inhibitors of Candida efflux pumps in yeast, primary screen, S. cerevisiae, Nile Red, multiplex | S. cerevisiae Candida pump triplex | inhibition, % at 10 µM | 0.44% of 330,000 active;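 active = plate passing quality check with inhibition over a set limit, or well fluorescence over plate mean plus 4 SD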;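 also: Nile Red retained in pooled yeast measured as flow cytometry median fluorescence; higher means more Nile Red kept so more efflux inhibition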
# WT yeast gro inh – growth inhibition of WT strain, primary screen, mitochondrial fusion inhibitor project, WT and mutant strains, chemical genetic. mitochondrial fusion phenotypic screen. inhibition, % at 10 µM. 2.1% of 190,000 active. AID 1362, 2008; in the data active = inhibition above about 58%; tested in S. cerevisiae
# Mot1-301 SUMO – yeast Mot1-301 growth rescue at high temperature, primary screen, SUMOylation pathway inhibitor project, S. cerevisiae, ATP luminescence, 38.5C; S. cerevisiae Mot1-301 growth rescue; percent above DMSO median, 100 means doubled; growth rescue, % at 18.8 µM; 1% of 320,000 active;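 active = every valid replicate shows activation above 250% relative to neutral control wells; inactive = the rest, any valid replicate at or below 250%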
# CSC inhib – cancer stem cell viability inhibitors, primary screen, luminescence; cancer stem cell-like cells viability; inhibition, % at 7.5 µM; 1.1% of 300,000 active; AID 2717, 2010; in the data active = inhibition above about 75%; inconclusive = no clear call, values can overlap the other calls; tested in HMLE shEcad cells
# Numbers stand for hits; n = inactive; u = inconclusive; x = no result shown.
SMILES,Beta apoptosis,T cruzi inh,Efflux pump mplx,WT yeast gro inh,Mot1-301 SUMO,CSC inhib
Cc1ccccc1-c1nnn(CC(=O)Nc2ccc3c(c2)OCO3)n1,n,n,n,n,n,n
O=C(NNC(=O)C1CCC1)c1cccc(Cl)c1,n,x,n,x,n,n
Cc1ccc(NS(=O)(=O)c2c(C(=O)N3CCCC3)c(C)n(C)c2C)cc1,x,n,n,x,n,n
CCc1c(C)sc(NC(=S)N2CCN(C(=O)C3CCCO3)CC2)c1C(=O)OC (configuration not stated),n,n,n,x,n,n
COc1ccc(OC)c(CC(NC(C)=O)C(=O)NC2CCN(S(=O)(=O)c3ccc(NC(C)=O)cc3)CC2)c1 (configuration not stated),n,n,n,x,n,n
Cc1cc(C(=O)N/N=C/c2cc(Br)cc(Br)c2OC(=O)c2ccccc2)n[nH]1,94,n,n,n,n,x
NS(=O)(=O)c1ccc(NNC(=O)c2ccccc2C(=O)O)cc1,n,n,n,x,n,n
CNc1nc(-c2ccccn2)nnc1-c1ccccc1,n,n,n,n,n,n
Cc1cc(C)nc(SCc2ccc(C(=O)N/N=C/c3cccc(O)c3O)cc2)n1,95,n,n,n,n,110
COC(=O)/C=C/c1c(C)nc(NCc2ccccc2)nc1Cl,n,n,n,x,n,n
CCCCCCCCC/C(=N\O)c1ccccn1,n,63.5,n,73.7,n,n
O=C(N/N=C/c1cc(Br)c(Br)s1)c1ccncc1,85,n,n,n,n,n
Cc1ccc(C)c(N2CCN(C(=O)CCCOc3cc(=O)n(C)c4ccccc34)CC2)c1,94,n,n,n,n,n
COc1ccc(-c2sc3cc4c(cc3c2C#CC2(O)CCCCC2)OCO4)cc1,n,x,n,x,n,112
Cc1cccc(NC(=O)N(Cc2nc3ccccc3c(=O)[nH]2)C2CCCC2)c1,n,n,n,78,n,n
CC(C)CCC(CC(C)O)c1n[nH]c(=S)n1-c1ccccc1 (configuration not stated),n,n,n,n,n,n
C/C(=N\Nc1cccc2cccnc12)c1ccccn1,n,76.9,n,n,n,n
N#C/C(=C\c1ccc(O)c([N+](=O)[O-])c1)c1nc2ccccc2s1,x,n,x,n,x,x
CCN1CCN(c2cc(C)c3cc(NC(=O)c4ccccc4F)ccc3n2)CC1,x,x,x,n,x,x
COc1ccccc1/C=C1\S/C(=N/NC(=O)c2cccc(Br)c2)NC1=O,n,n,n,n,n,114
O=C(NCc1ccccc1Cl)c1ccc(CS(=O)Cc2ccc(Cl)cc2)o1 (configuration not stated),n,n,n,x,n,n
CC1(C)CC2(CCO1)CNC(=O)O2 (configuration not stated),n,n,n,n,n,n
C=CCN1C(=O)c2ccccc2Sc2ccc(C(=O)NCC(OC)OC)cc21,n,n,n,x,n,n
O=C(NNC(=O)c1cc2cc(Br)ccc2oc1=O)c1ccc(O)cc1O,n,n,n,n,n,77.0
O=[N+]([O-])c1ccc(Sc2nc3ccccc3o2)c([N+](=O)[O-])c1,n,55,n,n,n,106
SMILES,Beta apoptosis,T cruzi inh,Efflux pump mplx,WT yeast gro inh,Mot1-301 SUMO,CSC inhib
CN(C(=O)COc1ccc([N+](=O)[O-])cc1)C1CCS(=O)(=O)C1 (configuration not stated),n,n,n,n,n,n
Cc1ccc(/C=C/C(=O)N2CCCC(C(N)=O)C2)o1 (configuration not stated),n,n,n,x,n,n
O=C(NC1CCCC1)C1CC(=O)N(c2ccccc2)C1 (configuration not stated),x,n,n,x,356,n
Cc1cccc(COC(=O)CCCNC(=O)c2ccc(Cl)cc2)c1,n,x,n,x,n,n
CC(C)OCCCNc1ncnc2c1[nH]c1ccccc12,125,n,n,n,n,x
S=C(Nc1cc(Cl)cc(Cl)c1)NC1CCN(Cc2ccccc2)CC1,n,n,n,x,n,75
COc1ccc(O)c(/C=N/NC(=O)c2ccc(CSc3nc(C)cc(C)n3)cc2)c1,u,n,n,n,n,110
CSc1nsc(SCC(=O)Nc2ccccc2F)n1,x,n,n,x,n,n
COc1ccc2c(-c3cnc(N4CCOCC4)nc3)c(-c3ccc(S(C)(=O)=O)cc3)sc2c1,n,x,n,x,n,n
Cc1onc(-c2ccc(Cl)cc2Cl)c1-c1csc(N/N=C/c2ccccc2Cl)n1,x,62,n,x,n,n
N#Cc1nccnc1S(=O)(=O)c1cccs1,n,n,n,x,361.3,n
Clc1ccc(CSc2nnc(CNc3cccc(Cl)c3)o2)cc1,n,n,n,81,n,n
COc1ccc(-c2sc3cc(OC)c(OC)cc3c2C#CC(C)(C)O)cc1,n,x,n,x,n,n
O=C(c1ccccc1)c1nn(-c2ccccc2)c(=O)cc1C(F)(F)F,x,n,n,n,n,n
CCCCc1ccc(N=N/C(C(=O)Nc2ccc(NC(C)=O)cc2OC)=C(/C)O)cc1,n,n,n,x,n,80
Cc1nc(NC(C)c2ccccc2)c2oc3ccccc3c2n1 (configuration not stated),n,n,n,66,n,n
Cc1cccc(CN2C(=O)/C(=C\c3ccc(C(=O)NCCCN4CCN(C)CC4)cc3)Oc3ccccc32)c1,n,n,n,x,n,105
COc1cc(SC)ccc1C(=O)NCCOc1ccc(C)c(C)c1,n,n,n,64,n,x
CCN(CC)c1ccc(N=C2C(=O)Nc3ccccc32)cc1,87,n,n,x,n,n
C1CCN=C(Nc2nc3c(s2)CCCC3)CC1,n,n,n,62,n,n
O=C(NC1CCN(S(=O)(=O)c2ccc(F)cc2)CC1)c1cccc(F)c1,n,n,n,x,n,n
O=C1NN=C(c2ccc(Br)cc2)CC1c1ccc(Cl)cc1 (configuration not stated),n,n,n,58,n,n
O=C(N/N=C(\Cc1ncc[nH]1)c1ccccc1)c1ccncc1,101,n,n,n,n,79
C/C(=N\Nc1ccc(F)cc1F)c1cccs1,n,n,n,n,n,n
Oc1ccc(Nc2nc(-c3ccccc3)nc3ccccc23)cc1,n,n,n,x,n,n
NC(=S)N/N=C/c1ccc(C23CC4CC(CC(C4)C2)C3)cc1,77,77,0.6,x,n,113
